≈ marks a conversion by molar mass, not a printed value.
Tests used:
[1] = Selectivity index, ratio of CC50 for MDBK cells to EC50 for BVDV NADL infected in MDBK cells
Method in brief: (§1)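 Selectivity index is the ratio of CC50 from the 3-day MTS/PMS proliferation assay to EC50 in the same cell line. For Huh 5-2 the EC50 is from the luciferase replicon assay; for MDBK it is from the MTS CPE assay.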

[2] = Cytotoxicity against MDBK cells assessed as growth inhibition after 3 days by MTS assay; format: cell-based, Bos taurus; settings: cattle
Method in brief: (§2)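 MDBK or Huh 5-2 cells were seeded at 5 × 10³/well in MEM-FCS, with serial compound dilutions added 24 h later. Cells proliferated 3 days at 37 °C, then metabolic activity was read by MTS/PMS. CC50 is the concentration inhibiting proliferation of exponentially growing cells by 50%, by linear interpolation.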

[3] = Antiviral activity against BVDV NADL infected in MDBK cells assessed as inhibition of virus-induced cytopathic effect formation after 5 days by MTS assay; format: functional, cell-based, Bovine viral diarrhea virus 1-NADL; settings: Bovine viral diarrhea virus isolates and strains, 120 h
Method in brief: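 MDBK cells were seeded at 5 × 10³/well in MEM-FCS and held 24 h at 37 °C, 5% CO₂. Medium was replaced with 5-fold serial compound dilutions, then BVDV inoculum was added at MOI 2. CPE was read by MTS as OD at 490 nm. EC50 is the concentration giving 50% protection against virus-induced CPE, by linear interpolation.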

[4] = Selectivity index, ratio of CC50 for Huh5-2 cells to EC50 for HCV genotype 1b infected in Huh5-2 cells; set-up: species or system Huh-5-2; method in brief: as §1
[5] = Cytotoxicity against human Huh5-2 cells assessed as growth inhibition after 3 days by MTS assay; format: cell-based, Huh-5-2; method in brief: as §2
Hepatitis C virus = assay: Antiviral activity against HCV genotype 1b infected in Huh5-2 cells assessed as inhibition of viral replication after 4 days by luciferase reporter gene assay; format: functional, organism-based, Hepacivirus hominis, Huh-5-2; settings: Hepatitis C virus, genotype 1b, Huh-5-2, 96 h
Method in brief: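 Huh 5-2 cells carrying the HCV subgenomic luciferase replicon were seeded at 5 × 10³/well with compound and incubated 4 days at 37 °C. Medium was removed and luciferase activity quantified. EC50 is the minimum concentration reducing replicon-driven luciferase signal by 50%.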

Structure (SMILES) | Ratio CC50/EC50 [1] | CC50 at 72 h [2] | EC50 [3] | Ratio CC50/EC50 [4] | CC50 at 72 h [5] | EC50 (Hepatitis C virus)
COc1ccccc1-c1nc2ccc(-c3ccsc3)cn2c1-c1cccc(-c2ccccc2)c1 | >1.5 | > 100 µg/mL | 68.6 µg/mL (≈ 150 µM) | 3.3 | 56.8 µg/mL (≈ 124 µM) | 17.5 µg/mL (≈ 38.2 µM)
CN1CCN(c2ccc3nc(-c4ccc(F)cc4)c(-c4ccc(-c5ccccc5)cc4)n3n2)CC1 | >1 | > 50 µg/mL | > 50 µg/mL |  | 45.3 µg/mL (≈ 97.7 µM) | 
Fc1ccc(-c2nc3ccccn3c2-c2ccc(-c3ccccc3)cc2)cc1 |  |  |  |  | 36 µg/mL (≈ 98.8 µM) | 2.64 µg/mL (≈ 7.24 µM)
Fc1ccc(-c2nc3ccccn3c2-c2cccc(-c3cc4ccccc4o3)c2)cc1 |  |  |  | 2 | 54.9 µg/mL (≈ 136 µM) | 28 µg/mL (≈ 69.2 µM)
COc1ccccc1-c1nc2ccccn2c1-c1cccc(-c2ccccc2O)c1 | 1.9 | 14.4 µg/mL (≈ 36.7 µM) | 7.55 µg/mL (≈ 19.2 µM) | 2 | 95.8 µg/mL (≈ 244 µM) | 48.9 µg/mL (≈ 125 µM)
COc1ccccc1-c1nc2ccc(-c3ccsc3)nn2c1-c1cccc(-c2ccoc2)c1 |  | > 100 µg/mL | > 100 µg/mL | 1.4 | 15.7 µg/mL (≈ 34.9 µM) | 11.1 µg/mL (≈ 24.7 µM)
COc1ccccc1-c1nc2ccccn2c1-c1cccc(-c2cccc(O)c2)c1 |  |  |  | 11.4 | 40.3 µg/mL (≈ 103 µM) | 3.5 µg/mL (≈ 8.92 µM)
Fc1ccc(-c2nc3ccc(N4CCOCC4)nn3c2-c2ccc(-c3ccccc3)cc2)cc1 | >1 | > 50 µg/mL | > 50 µg/mL |  | 33.3 µg/mL (≈ 73.9 µM) | 
Fc1ccc(-c2nc3ccc(N4CCOCC4)cn3c2-c2ccc(-c3ccccc3)cc2)cc1 | >1 | > 50 µg/mL | > 50 µg/mL | 2.3 | 15.6 µg/mL (≈ 34.7 µM) | 6.7 µg/mL (≈ 14.9 µM)
Fc1ccc(-c2nc3ccc(-c4ccccc4)cn3c2-c2ccc(-c3ccccc3)cc2)cc1 |  | 30 µg/mL (≈ 68.1 µM) | > 30 µg/mL | 2.5 | 11.4 µg/mL (≈ 25.9 µM) | 4.5 µg/mL (≈ 10.2 µM)
Fc1ccc(-c2nc3ccc(-c4ccsc4)cn3c2-c2cccc(-c3ccccc3)c2)cc1 | >45 | > 33 µg/mL | 0.74 µg/mL (≈ 1.66 µM) | >1 | > 112 µg/mL | > 112 µg/mL
Fc1ccc(-c2nc3ccccn3c2-c2cccc(-c3ccsc3)c2)cc1 | 3 | 7 µg/mL (≈ 18.9 µM) | 2.3 µg/mL (≈ 6.21 µM) | 5.1 | 56.7 µg/mL (≈ 153 µM) | 11.1 µg/mL (≈ 30 µM)
CN1CCN(c2cccc(-c3c(-c4ccc(F)cc4)nc4ccccn34)c2)CC1 |  |  |  | 2.8 | 60.1 µg/mL (≈ 156 µM) | 21.8 µg/mL (≈ 56.4 µM)
Fc1ccc(-c2nc3ccccn3c2-c2cccc(-c3ccc(Cl)cc3)c2)cc1 | 4.3 | 12.7 µg/mL (≈ 31.8 µM) | 3 µg/mL (≈ 7.52 µM) | 9.7 | 57.5 µg/mL (≈ 144 µM) | 5.9 µg/mL (≈ 14.8 µM)
Fc1ccc(-c2nc3ccccn3c2-c2cccc(-c3ccncc3)c2)cc1 | 7.1 | 7 µg/mL (≈ 19.2 µM) | 0.98 µg/mL (≈ 2.68 µM) | 2.3 | 45.5 µg/mL (≈ 125 µM) | 20.2 µg/mL (≈ 55.3 µM)
Fc1ccc(-c2nc3ccc(-c4ccccc4)nn3c2-c2cccc(-c3ccccc3)c2)cc1 | 20 | 25 µg/mL (≈ 56.6 µM) | 1.23 µg/mL (≈ 2.79 µM) | 1.4 | 15.9 µg/mL (≈ 36 µM) | 11.3 µg/mL (≈ 25.6 µM)
CC(C)(C)c1nc2ccc(-c3ccsc3)nn2c1-c1cccc(-c2ccco2)c1 |  | > 100 µg/mL | > 100 µg/mL | 4.8 | 41.3 µg/mL (≈ 103 µM) | 8.6 µg/mL (≈ 21.5 µM)

Structure (SMILES) | Ratio CC50/EC50 [1] | CC50 at 72 h [2] | EC50 [3] | Ratio CC50/EC50 [4] | CC50 at 72 h [5] | EC50 (Hepatitis C virus)
Fc1ccc(-c2nc3ccc(-c4ccsc4)nn3c2-c2cccc(-c3ccccc3)c2)cc1 | 8 | 13 µg/mL (≈ 29 µM) | 1.7 µg/mL (≈ 3.8 µM) | 1.2 | 13.4 µg/mL (≈ 29.9 µM) | 11.2 µg/mL (≈ 25 µM)
Fc1ccc(-c2nc3ccc(N4CCOCC4)nn3c2-c2cccc(-c3ccccc3)c2)cc1 | 3 | 12 µg/mL (≈ 26.6 µM) | 4 µg/mL (≈ 8.88 µM) |  | 11.1 µg/mL (≈ 24.6 µM) | 
COc1ccccc1-c1nc2ccc(-c3ccsc3)nn2c1-c1cccc(-c2ccc(O)cc2)c1 |  | > 100 µg/mL | > 100 µg/mL | 9.2 | 22.1 µg/mL (≈ 46.5 µM) | 2.4 µg/mL (≈ 5.05 µM)
COc1ccc(-c2nc3ccc(-c4ccsc4)cn3c2-c2cccc(-c3ccccc3)c2)cc1 | >4.4 | > 100 µg/mL | 22.7 µg/mL (≈ 49.5 µM) | >1.9 | > 109 µg/mL | 56.8 µg/mL (≈ 124 µM)
CC(C)(C)c1nc2ccc(-c3ccsc3)nn2c1-c1cccc(-c2ccoc2)c1 | 2.7 | 4.5 µg/mL (≈ 11.3 µM) | 1.7 µg/mL (≈ 4.26 µM) | 6.3 | 55.1 µg/mL (≈ 138 µM) | 8.7 µg/mL (≈ 21.8 µM)
CC(C)(C)c1nc2ccc(-c3ccsc3)nn2c1-c1cccc(-c2ccccc2)c1 | >2.6 | > 100 µg/mL | 37.9 µg/mL (≈ 92.5 µM) | 2.8 | 63.2 µg/mL (≈ 154 µM) | 22.7 µg/mL (≈ 55.4 µM)
CC(C)(C)c1nc2ccc(-c3ccsc3)cn2c1-c1cccc(-c2ccccc2)c1 | >1.6 | > 100 µg/mL | 62.6 µg/mL (≈ 153 µM) | >2.4 | > 123 µg/mL | 42.5 µg/mL (≈ 104 µM)
CCOC(=O)c1nc2ccc(-c3ccsc3)cn2c1-c1cccc(-c2ccccc2)c1 |  | 67.7 µg/mL (≈ 159 µM) | > 67.7 µg/mL | >2.2 | > 118 µg/mL | 53.1 µg/mL (≈ 125 µM)
Fc1ccc(-c2nc3ccc(-c4ccsc4)nn3c2-c2ccc(-c3ccccc3)cc2)cc1 | >1 | > 50 µg/mL | > 50 µg/mL | >1 | > 112 µg/mL | > 112 µg/mL
COc1ccccc1-c1nc2ccc(-c3ccsc3)nn2c1-c1cccc(-c2ccco2)c1 |  |  |  | 3.6 | 54.3 µg/mL (≈ 121 µM) | 15.1 µg/mL (≈ 33.6 µM)
Fc1ccc(-c2nc3ccccn3c2-c2cccc(-c3ccccc3)c2)cc1 |  |  |  | 1.7 | 60.4 µg/mL (≈ 166 µM) | 34.9 µg/mL (≈ 95.8 µM)
Fc1ccc(-c2nc3ccccn3c2-c2cccc(-c3ccco3)c2)cc1 |  |  |  | 1.9 | 24.7 µg/mL (≈ 69.7 µM) | 12.8 µg/mL (≈ 36.1 µM)
COc1ccccc1-c1nc2ccc(-c3ccsc3)nn2c1-c1cccc(-c2cccc(O)c2)c1 |  | > 100 µg/mL | > 100 µg/mL | 20.8 | 78.5 µg/mL (≈ 165 µM) | 3.8 µg/mL (≈ 7.99 µM)
CC(C)(C)c1nc2ccc(-c3ccsc3)nn2c1-c1cccc(-c2ccccc2O)c1 |  | > 100 µg/mL | > 100 µg/mL | 2.5 | 75.3 µg/mL (≈ 177 µM) | 30.1 µg/mL (≈ 70.7 µM)
Fc1ccc(-c2nc3ccc(-c4ccccc4)nn3c2-c2ccc(-c3ccccc3)cc2)cc1 | >1 | > 50 µg/mL | > 50 µg/mL |  | 45.3 µg/mL (≈ 103 µM) | 
Oc1ccc(-c2cccc(-c3c(-c4ccc(F)cc4)nc4ccccn34)c2)cc1 |  |  |  | 5.1 | 69.5 µg/mL (≈ 183 µM) | 13.5 µg/mL (≈ 35.5 µM)
